CHO-K1 Ca antag: nonselective inhibitor or artifact in parental CHO-K1 cells | ATP-induced calcium, Fluo-8 fluorescence | inhibition, % at 3 µM | 0.6% of 360,000 active | AID 602250;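 active = inhibition above a per-plate cutoff, the plate's mean sample inhibition plus 3 SD, cut at about 24% in these data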;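 note: 0% = DMSO plus EC80 ATP and 100% = DMSO alone without ATP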
CHO parental Ca: counter-screen for OX1R antagonists: effect in parental CHO cells | inhibition, % at 5.6 µM | parental CHO-K1, ATP-induced calcium, Fluo-8 fluorescence | 0.63% of 330,000 active;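 active = inhibition above that plate's mean sample inhibition plus 3 SD, cut at about 26% in these data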;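 note: 0% = ATP-challenged DMSO wells and 100% = DMSO wells without ATP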
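Assay system: untransfected parental CHO cell line. Also added: ATP agonist challenge. Dosing: one dose, 5.6 µM nominal. Measured by: Fluo-8 fluorescence. Read-out: % inhibition. Benchmarks: ATP wells versus no-ATP DMSO wells. Repeats: no replicates.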
OX1R antag-1: OX1R (human) antagonism; O43613; OX1R-expressing cells, FRET antagonist read-out; inhibition, % at 6.6 µM; 1.8% of 330,000 active; in the data active = inhibition mostly above about 38%, no sharp cut-off; inactive = mostly below about 40%;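 note: 0% = agonist challenge alone and 100% = reference antagonist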
Target sequence (O43613 whole entry, looked up): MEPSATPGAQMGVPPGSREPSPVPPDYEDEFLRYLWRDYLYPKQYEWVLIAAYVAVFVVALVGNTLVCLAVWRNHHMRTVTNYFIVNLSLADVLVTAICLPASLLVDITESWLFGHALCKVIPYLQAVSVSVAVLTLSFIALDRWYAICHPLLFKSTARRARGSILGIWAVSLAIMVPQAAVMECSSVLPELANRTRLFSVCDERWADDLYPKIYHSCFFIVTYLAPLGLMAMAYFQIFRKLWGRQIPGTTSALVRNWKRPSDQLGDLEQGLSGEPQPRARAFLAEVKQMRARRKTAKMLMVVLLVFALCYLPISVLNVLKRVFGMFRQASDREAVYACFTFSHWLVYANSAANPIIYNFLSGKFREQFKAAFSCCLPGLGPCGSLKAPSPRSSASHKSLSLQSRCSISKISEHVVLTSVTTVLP
M1 PAM parental: nonselective activator or artifact in parental CHO-K1 calcium assay; ATP EC20, Fluo-8 calcium fluorescence; 0% at ATP EC20, 100% at ATP max; activation, % at 3 µM; 0.02% of 360,000 active;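 active = activation above the run cutoff, the mean activation of all test compounds plus 3 SD, cut at about 40% in these data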;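 note: peak over basal fluorescence ratio in a 140 s read after ATP addition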
OX1R antag-2: blocks the human orexin 1 receptor; O43613; CHO/OX1R cells, Fluo-8 calcium fluorescence, orexin A; inhibition, % at 5 µM; 0.43% of 330,000 active; AID 434989;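 active = inhibition above its plate's threshold, mean inhibition of all tested compounds on the plate plus 3 SD, cut at about 37% in these data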;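 note: 0% = orexin A challenge wells and 100% = SB-334867-A antagonist wells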
CHO-K1 Ca ag: nonselective activator or artifact in parental CHO-K1 cells; Fluo-8 calcium fluorescence; scaled to maximal ATP response, vehicle zero; activation, % at 3 µM; 0.48% of 360,000 active; AID 602248; in the data active = activation above about 15%;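 note: untransfected CHO-K1 host cells lacking M1 receptor as counterscreen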
* marks the source's active call; other numbers are inactive results. Only some compounds are listed: those with a hit (about 2.9% of all), similar ones and a draw of the others.

COc1ccc(C(=O)C[n+]2ccc(-c3nnc4n3CCCCC4)cc2)cc1 was read as CHO-K1 Ca antag -9, CHO parental Ca -13, OX1R antag-1 44*, M1 PAM parental 21, OX1R antag-2 -9 and CHO-K1 Ca ag 0.
`COc1ccc(CCNC(=S)N2CCC(C(=O)c3ccc(F)cc3)CC2)cc1OC` gave CHO-K1 Ca antag -4, CHO parental Ca -6, OX1R antag-1 27, M1 PAM parental 9, OX1R antag-2 -8 and CHO-K1 Ca ag 15*.
For COc1ccc(Br)cc1C(=O)Nc1cccc(-c2nnc(-c3ccco3)o2)c1 the results were CHO-K1 Ca antag -11, CHO parental Ca 1, OX1R antag-1 5, M1 PAM parental 1, OX1R antag-2 -13 and CHO-K1 Ca ag 0.
COc1ccc(Nc2ccncc2[N+](=O)[O-])cc1 was read as CHO-K1 Ca antag -18, CHO parental Ca 3, OX1R antag-1 41*, M1 PAM parental 26, OX1R antag-2 -13 and CHO-K1 Ca ag 1.
`CN(Cc1ccccc1)C(=O)c1ccc2sc([C@H]3C[C@H](O)[C@@H](CO)O3)nc2c1` gave CHO-K1 Ca antag -2, M1 PAM parental 10 and CHO-K1 Ca ag 0.
For CC(C)c1nc(SCC(=O)Nc2ccc(N(C)C)cc2)c2ccccc2n1 the results were CHO-K1 Ca antag -11, CHO parental Ca -18, OX1R antag-1 11, M1 PAM parental 6, OX1R antag-2 -34 and CHO-K1 Ca ag 0.
COc1ccc(S(=O)(=O)N2CN3CCN(C3)C2)cc1OC was read as CHO-K1 Ca antag -2, CHO parental Ca -8, OX1R antag-1 -13, M1 PAM parental 24, OX1R antag-2 -1 and CHO-K1 Ca ag 5.
For COc1ccc(N(CC(=O)Nc2ccc(F)c(Cl)c2)S(=O)(=O)c2c(C)noc2C)cc1 the results were CHO-K1 Ca antag 26*, CHO parental Ca 12, OX1R antag-1 27, M1 PAM parental -6, OX1R antag-2 5 and CHO-K1 Ca ag 0.
For COCc1cc(C)nc(SCC(=O)Nc2cccc3cccnc23)c1C#N the results were CHO-K1 Ca antag 25*, CHO parental Ca -8, OX1R antag-1 52*, M1 PAM parental -15, OX1R antag-2 -2 and CHO-K1 Ca ag 0.
Cc1c(Br)c(O)c(Br)c(O)c1/C=N/n1c(-c2ccccc2)n[nH]c1=S was read as CHO-K1 Ca antag 11, CHO parental Ca -9, OX1R antag-1 44*, M1 PAM parental 0, OX1R antag-2 -14 and CHO-K1 Ca ag 1.
Screening CC(=O)NCCNc1nc2cc(-c3cscc3C)sc2c(=O)n1C returned CHO-K1 Ca antag -4, M1 PAM parental -2 and CHO-K1 Ca ag 1.
`O=C1c2sc3nc4ccccc4n3c2C(=O)N1c1ccccc1Cl` gave CHO-K1 Ca antag -15, CHO parental Ca -29, OX1R antag-1 64*, M1 PAM parental 3, OX1R antag-2 -25 and CHO-K1 Ca ag 3.
`CC(NC(=O)c1ccc(Cl)cc1Cl)C(c1ccccc1)N1CCOCC1` (centres undefined) gave CHO-K1 Ca antag 9, CHO parental Ca -6, OX1R antag-1 14, M1 PAM parental 16, OX1R antag-2 -7 and CHO-K1 Ca ag 1.
For C[C@@H]1CN([C@H](C)CO)C(=O)CCCn2cc(nn2)CO[C@H]1CN(C)C(=O)C1CC1 the results were CHO-K1 Ca antag 5, M1 PAM parental 1 and CHO-K1 Ca ag 1.
For O=C(CN1CCCCCC1)Nc1cc([N+](=O)[O-])ccc1Cl the results were CHO-K1 Ca antag 4, CHO parental Ca 4, OX1R antag-1 62*, M1 PAM parental 7, OX1R antag-2 5 and CHO-K1 Ca ag 0.
CN(C)S(=O)(=O)c1cccc(CSCc2cccc(S(=O)(=O)N(C)C)c2)c1 was read as CHO-K1 Ca antag 50*, CHO parental Ca 46*, OX1R antag-1 27, M1 PAM parental -29, OX1R antag-2 6 and CHO-K1 Ca ag 18*.
For COc1ccc(Oc2cn[nH]c2-c2ccc(O)cc2O)cc1 the results were CHO-K1 Ca antag -2, CHO parental Ca 9, OX1R antag-1 1, M1 PAM parental 17, OX1R antag-2 0 and CHO-K1 Ca ag 2.
For CCCCn1c(N)c(N(CCC(C)C)C(=O)CCCc2nc3ccccc3s2)c(=O)[nH]c1=O the results were CHO-K1 Ca antag 6, CHO parental Ca -27, OX1R antag-1 16, M1 PAM parental -29, OX1R antag-2 -24 and CHO-K1 Ca ag 0.
For CCOc1ccccc1NC(=S)NCC1CCCO1 (centres undefined) the results were CHO-K1 Ca antag -5, CHO parental Ca 0, OX1R antag-1 15, M1 PAM parental 18, OX1R antag-2 16 and CHO-K1 Ca ag 4.
Screening COc1ccc2[nH]c3c(c2c1)CCN1C(=O)N([C@@H](C)C(=O)NC2CCCCC2C)C(=O)[C@]31C (some centres undefined) returned CHO-K1 Ca antag -7, CHO parental Ca -17, OX1R antag-1 47*, M1 PAM parental 10, OX1R antag-2 -3 and CHO-K1 Ca ag 0.
For CCNCCC(=O)N1c2ccccc2Sc2ccc(C(F)(F)F)cc21 the results were CHO-K1 Ca antag -4, CHO parental Ca -2, OX1R antag-1 -4, M1 PAM parental 11, OX1R antag-2 -20 and CHO-K1 Ca ag 0.
N#Cc1cccnc1N1CCN(C(=O)c2cccc3c2C(=O)c2ccc(-c4ccc(Cl)c(C(F)(F)F)c4)cc2S3(=O)=O)CC1 was read as CHO-K1 Ca antag -1, CHO parental Ca -23, OX1R antag-1 9, M1 PAM parental -18, OX1R antag-2 -8 and CHO-K1 Ca ag 0.
`Cc1[nH]n(-c2ccccc2)c(=O)c1/C=N/N1C(=O)c2cccc3cccc(c23)C1=O` gave CHO-K1 Ca antag 5, CHO parental Ca -5, OX1R antag-1 74*, M1 PAM parental -5, OX1R antag-2 5 and CHO-K1 Ca ag 0.
For COc1ccccc1CN1C[C@@H]2C[C@@H](c3[nH]c4c(C)cccc4c3C)N3CCC[C@@]23C1=O the results were CHO-K1 Ca antag -24, CHO parental Ca -23, OX1R antag-1 -14, M1 PAM parental 31, OX1R antag-2 -26 and CHO-K1 Ca ag 15*.
Screening O=C(CN1CCN(c2ccccc2O)CC1)Nc1cc([N+](=O)[O-])ccc1Cl returned CHO-K1 Ca antag -9, CHO parental Ca -19, OX1R antag-1 58*, M1 PAM parental -8, OX1R antag-2 -5 and CHO-K1 Ca ag 1.
COc1ccc(S(=O)(=O)NCc2csc(-c3cccnc3)n2)cc1 was read as CHO-K1 Ca antag 12, CHO parental Ca -11, OX1R antag-1 13, M1 PAM parental 11, OX1R antag-2 -7 and CHO-K1 Ca ag 6.
For Cc1cccc(CS(=O)(=O)c2nnc([C@H](Cc3ccccc3)NC(=O)OC(C)(C)C)o2)c1 the results were CHO-K1 Ca antag 1, CHO parental Ca 67*, OX1R antag-1 17, M1 PAM parental -5, OX1R antag-2 57* and CHO-K1 Ca ag 2.
`O=C(Nc1cccc(NC(=O)c2ccc(F)cc2)c1)c1ccc(F)cc1` gave CHO-K1 Ca antag 3, CHO parental Ca -4, OX1R antag-1 -9, M1 PAM parental -2, OX1R antag-2 -16 and CHO-K1 Ca ag 0.
Screening COc1cc(/C=C2/SC(=S)N(Cc3ccccc3)C2=O)ccc1O returned CHO-K1 Ca antag 10, CHO parental Ca 33*, OX1R antag-1 8, M1 PAM parental -14, OX1R antag-2 33 and CHO-K1 Ca ag 6.

Compound activity: PubChem BioAssay, The Scripps Research Institute Molecular Screening Center
